Laboratory results taken from publication PMC12926890 (Molecular pharmaceutics, 2024).

Key:
Type in all cases: cell-based, human
p38 MAPK = assay: RPPA proteomics assay of p38 phosphorylation; settings: BBB endothelial (hCMEC/D3) cells exposed to Aβ42
hCMEC/D3 monolayers [1] = assay: F-Aβ42 cellular uptake by flow cytometry; settings: 1 μM SB203580 30 min, then 60 min with 1 μM F-Aβ42
How it was run: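 hCMEC/D3 monolayers grown on collagen-coated 6-well plates, seeded at about 25,000 cells/cm², cultured 5−7 days at 37 °C and 5% CO₂ to confluency, then moved to 1% serum medium the day before. Cells were pretreated 30 min with 1 μM p38 inhibitor, then exposed 60 min to 1 μM FITC-Aβ₄₂. Read-out was the median fluorescence intensity of the cell population by flow cytometry, compared by unpaired two-tailed t test.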

hCMEC/D3 monolayers [2] = assay: F-Aβ42 intracellular accumulation by confocal microscopy; settings: 1 μM SB203580 30 min, then 60 min with 1 μM F-Aβ42
How it was run: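 Monolayers were grown on collagen-coated 8-well chambered slides, cultured 5−7 days at 37 °C and 5% CO₂, then held in 1% serum medium overnight. They received 1 μM p38 inhibitor for 30 min, then 1 μM FITC-Aβ₄₂ for 60 min. Cells were washed three times with ice-cold PBS, fixed in 4% paraformaldehyde for 20 min at room temperature, and DAPI-stained (300 nM, 10 min). They were then mounted and imaged by confocal SIM super-resolution.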

Aβ42: unlabeled amyloid-β 42 peptide custom synthesized by AAPPTec
p38 MAPK kinase activation (RPPA) (p38 MAPK): significantly activated

C[S+]([O-])c1ccc(-c2nc(-c3ccncc3)c(-c3ccc(F)cc3)[nH]2)cc1 (stereo not drawn) [SB203580]
F-Aβ42 uptake by hCMEC/D3 cells (flow cytometry, MFI) (hCMEC/D3 monolayers [1]): significantly reduced
fluorescent intensity of F-Aβ42 in the cytoplasm (confocal microscopy) (hCMEC/D3 monolayers [2]): substantial reduction
